For twelve compounds, IC50, Activity and inhibition results are on record in ChEMBL document CHEMBL2311332, “Epidithiodiketopiperazine as a pharmacophore for protein lysine methyltransferase G9a inhibitors: reducing cytotoxicity by structural simplification” (Bioorg Med Chem Lett, 2013).

The target of data set [1] is T1, Histone-lysine N-methyltransferase EHMT2 (Homo sapiens, UniProt Q96KQ7).
T1 sequence (Q96KQ7 whole entry): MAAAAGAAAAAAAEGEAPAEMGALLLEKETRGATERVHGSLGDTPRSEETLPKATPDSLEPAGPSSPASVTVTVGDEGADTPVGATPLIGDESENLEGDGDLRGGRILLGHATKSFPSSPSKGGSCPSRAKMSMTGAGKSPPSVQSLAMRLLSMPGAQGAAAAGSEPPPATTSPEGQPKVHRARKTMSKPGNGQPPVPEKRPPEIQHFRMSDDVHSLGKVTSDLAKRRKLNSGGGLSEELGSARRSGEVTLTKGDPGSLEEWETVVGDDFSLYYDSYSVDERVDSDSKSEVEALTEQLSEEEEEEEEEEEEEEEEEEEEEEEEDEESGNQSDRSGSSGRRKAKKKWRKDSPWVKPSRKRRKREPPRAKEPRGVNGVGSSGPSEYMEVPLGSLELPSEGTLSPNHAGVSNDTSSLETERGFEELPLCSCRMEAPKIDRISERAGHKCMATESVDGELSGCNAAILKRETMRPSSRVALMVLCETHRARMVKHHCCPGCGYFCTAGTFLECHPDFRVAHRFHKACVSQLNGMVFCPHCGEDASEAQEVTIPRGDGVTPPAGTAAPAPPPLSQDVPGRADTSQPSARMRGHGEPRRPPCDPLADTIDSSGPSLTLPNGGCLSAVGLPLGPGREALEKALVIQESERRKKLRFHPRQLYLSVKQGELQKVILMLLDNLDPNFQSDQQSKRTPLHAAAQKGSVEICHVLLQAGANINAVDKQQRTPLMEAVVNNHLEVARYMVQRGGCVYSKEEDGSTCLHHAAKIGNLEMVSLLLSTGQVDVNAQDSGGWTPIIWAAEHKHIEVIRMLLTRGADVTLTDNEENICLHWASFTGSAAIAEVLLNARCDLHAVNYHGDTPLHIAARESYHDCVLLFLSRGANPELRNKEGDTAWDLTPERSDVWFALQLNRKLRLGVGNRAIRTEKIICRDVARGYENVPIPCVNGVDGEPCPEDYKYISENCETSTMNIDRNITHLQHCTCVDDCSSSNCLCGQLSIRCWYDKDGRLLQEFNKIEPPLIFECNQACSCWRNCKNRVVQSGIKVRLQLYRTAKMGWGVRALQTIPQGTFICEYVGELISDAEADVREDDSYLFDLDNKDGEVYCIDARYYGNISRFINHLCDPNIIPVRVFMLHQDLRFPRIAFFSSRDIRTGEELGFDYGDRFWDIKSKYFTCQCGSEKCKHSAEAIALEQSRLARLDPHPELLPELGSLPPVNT
As to the kind of experiment: Inhibition of protein lysine methyltransferase G9a (unknown origin) by modified ELISA assay. On the technique in general: An ELISA detects its analyte on a solid surface through an enzyme-linked reagent.

A further data set concerns HL-60. As to the kind of experiment: Cytotoxicity against human HL60 cells at 3 to 30 uM after 4 hrs by Alamar Blue assay. It is filed as cell-based. The conditions noted are these: hl-60, 4 h. In a few lines: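 HL-60 cells were exposed to the derivatives for 4 h. Cell viability was then read by alamarBlue.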
A general note: Resazurin is reduced to fluorescent resorufin, in cell work by metabolically active cells.

For data set [2], the target named is Thioredoxin reductase (Homo sapiens) (UniProt Q16881+Q9NNW7+Q86VQ6). The experiment in a line: Inhibition of thioredoxin reductase (unknown origin) assessed as reduction of DTNB at 10 uM. It is filed as protein assay.
For data set [3], the target named is T1, Histone-lysine N-methyltransferase EHMT2. As to the kind of experiment: Inhibition of protein lysine methyltransferase G9a (unknown origin) by ELISA assay.

Calls of active or inactive are those of the source. The calls are words filed in the database; no cut-off is given here.

What is called IC50 is the midpoint of a concentration-inhibition curve. Turning to `CN1C(=O)[C@@H]2C[C@@]3([C@@]45C[C@H]6C(=O)N(C)[C@@H](CO)C(=O)N6[C@@H]4Nc4ccccc45)c4ccccc4N[C@H]3N2C(=O)[C@@H]1CO`, in data set [1], the IC50 is more than 100 µM.
Consider `CN1C(=O)C23CCCN2C(=O)C1(CO)SSS3` (racemic), for which the Activity result in the data set on HL-60 is given as “Non-toxic”. The inhibition entry in data set [2] is “inactive”. For the same compound, half-maximal inhibition in data set [1] (IC50) required 5.3 µM.
In the case of `CN1C(=O)[C@@]23C[C@]4([C@]56C[C@@]78SS[C@@](CO)(C(=O)N7[C@H]5Nc5ccccc56)N(C)C8=O)c5ccccc5N[C@@H]4N2C(=O)[C@]1(CO)SS3` [CHAETOCIN], in data set [1], inhibition was half-maximal at 7.2 µM (IC50).
The same measure, in the same setting: in the case of `CN1C(=O)[C@@]2(S)C[C@]3([C@]45C[C@]6(S)C(=O)N(C)[C@](S)(CO)C(=O)N6[C@H]4Nc4ccccc45)c4ccccc4N[C@@H]3N2C(=O)[C@@]1(S)CO` it was 27.1 µM.
In the case of `CN1C(=O)[C@H]2C[C@]3([C@]45C[C@@H]6C(=O)N(C)[C@H](CO)C(=O)N6[C@H]4Nc4ccccc45)c4ccccc4N[C@@H]3N2C(=O)[C@H]1CO`, the figures for the 50% inhibitory concentration (IC50) in data set [3] and in data set [1] were more than 50 µM and more than 100 µM, respectively.
Compound `CN1C(=O)[C@]23C[C@H]4c5ccccc5N[C@H]4N2C(=O)[C@]1(CO[Si](C)(C)C(C)(C)C)SS3` yielded an IC50 in data set [1] of 23.5 µM.
Consider `CN1C(=O)C2(S)CCCN2C(=O)C1(S)CO` (racemic), for which the Activity result with HL-60 is “Non-toxic”. In addition, the IC50 in data set [1] worked out at 13.1 µM.
Compound `CN1C(=O)[C@]23C[C@@]4([C@@]56C[C@]78SS[C@](CO)(C(=O)N7[C@@H]5Nc5ccccc56)N(C)C8=O)c5ccccc5N[C@H]4N2C(=O)[C@@]1(CO)SS3` had a 50% inhibitory concentration (IC50) in data set [1] of 6.4 µM.
The compound `CN1C(=O)[C@@]23C[C@]4([C@]56C[C@@]78S[C@](CO)(C(=O)N7[C@H]5Nc5ccccc56)N(C)C8=O)c5ccccc5N[C@@H]4N2C(=O)[C@@]1(CO)S3` showed an IC50 in data set [1] of more than 100 µM.
In data set [1], `CN1C(=O)[C@@]23C[C@]4([C@]56C[C@@]78SS[C@](CO[Si](C)(C)C(C)(C)C)(C(=O)N7[C@H]5Nc5ccccc56)N(C)C8=O)c5ccccc5N[C@@H]4N2C(=O)[C@@]1(CO[Si](C)(C)C(C)(C)C)SS3` showed a half-maximal inhibitory concentration (IC50) of 7.2 µM.
For the compound `CN1C(=O)[C@@]23C[C@@H]4c5ccccc5N[C@@H]4N2C(=O)[C@@]1(CO[Si](C)(C)C(C)(C)C)SS3`, in data set [1], the IC50 was 3.3 µM.
As for `CN1C(=O)C23CCCN2C(=O)C1(CO)SS3` (racemic), the Activity result with HL-60 is “Non-toxic”. Besides, in data set [2], the inhibition entry was “inactive”. In data set [1], this compound displayed an IC50 of 5.2 µM.
